Laboratory results reported in ChEMBL document CHEMBL4673255, “Acylated 1H-1,2,4-Triazol-5-amines Targeting Human Coagulation Factor XIIa and Thrombin: Conventional and Microscale Synthesis, Anticoagulant Properties, and Mechanism of Action” (J Med Chem, 2020).
Calls of active or inactive are those of the source. The calls are words filed in the database; no cut-off is given here.

Legend:
[1] = test system: Plasma; test: Antiplatelet activity in […] assessed as inhibition of thrombin-induced platelet aggregation at 1 to 10 uM by light transmission aggregometry; type: functional; details: Homo sapiens, dose 1-10 µM
[2] = test system: Plasma; test: Antiplatelet activity in […] assessed as inhibition of MDA-MB-231-induced platelet aggregation by light transmission aggregometry; type: functional; details: Homo sapiens, dose 0.1-10 µM
[3] = molecular target: Prothrombin (Homo sapiens, UniProt P00734); test: Inhibition of human coagulation factor thrombin using Boc-Val-Pro-Arg-AMC as fluorogenic substrate at 100 nM measured at 1 min interval for 1 hr by fluorometric assay relative to control
Procedure, shortened: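 Screening of crude microscale amide-coupling products. Conversion was measured by 1H NMR and product content normalised to 76 µmol/L in DMSO, then tested at 1 µM and 100 nM in the fluorogenic FXIIa or thrombin assay. A 0-conversion reaction served as blank. Percent inhibition is from triplicates.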

[4] = molecular target: T1, Fatty-acid amide hydrolase 1 (Rattus norvegicus, UniProt P97612); test: Inhibition of FAAH in rat brain membrane using N-(2-hydroxyethyl)-4-pyren-1-ylbutanamide as substrate measured after 60 mins by reverse-phase HPLC-based fluorescence assay; type: cell membranes
T1 sequence (P97612 whole entry): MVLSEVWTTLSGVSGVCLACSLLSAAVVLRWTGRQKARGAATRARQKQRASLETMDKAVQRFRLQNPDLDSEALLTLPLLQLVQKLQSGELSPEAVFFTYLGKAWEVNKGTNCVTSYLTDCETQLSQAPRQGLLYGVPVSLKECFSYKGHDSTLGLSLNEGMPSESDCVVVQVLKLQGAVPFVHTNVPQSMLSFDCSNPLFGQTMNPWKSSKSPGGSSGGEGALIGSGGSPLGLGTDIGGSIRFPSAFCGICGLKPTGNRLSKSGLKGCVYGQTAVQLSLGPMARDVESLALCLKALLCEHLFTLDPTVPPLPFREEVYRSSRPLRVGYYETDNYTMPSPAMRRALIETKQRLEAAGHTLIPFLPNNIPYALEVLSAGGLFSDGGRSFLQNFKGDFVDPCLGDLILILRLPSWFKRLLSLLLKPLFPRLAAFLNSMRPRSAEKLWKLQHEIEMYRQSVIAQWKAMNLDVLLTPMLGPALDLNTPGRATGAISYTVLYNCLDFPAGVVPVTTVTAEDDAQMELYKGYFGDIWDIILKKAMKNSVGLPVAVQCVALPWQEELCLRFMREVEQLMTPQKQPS

[5] = test system: Plasma; test: Antiplatelet activity in […] assessed as inhibition of TRAP6-induced platelet aggregation at 0.1 to 10 uM by light transmission aggregometry; type: functional; details: Homo sapiens, dose 0.1-10 µM
[6] = molecular target: T2, Coagulation factor XII (Homo sapiens) (UniProt P00748); test: Binding affinity to human plasma coagulation factor XIIA assessed as compound-adduct formation by measuring change in molecular mass at molar ratio of 1:20 measured after 4 mins by SEC/ESI-TOF mass spectra analysis; type: cell-free
T2 sequence (whole entry): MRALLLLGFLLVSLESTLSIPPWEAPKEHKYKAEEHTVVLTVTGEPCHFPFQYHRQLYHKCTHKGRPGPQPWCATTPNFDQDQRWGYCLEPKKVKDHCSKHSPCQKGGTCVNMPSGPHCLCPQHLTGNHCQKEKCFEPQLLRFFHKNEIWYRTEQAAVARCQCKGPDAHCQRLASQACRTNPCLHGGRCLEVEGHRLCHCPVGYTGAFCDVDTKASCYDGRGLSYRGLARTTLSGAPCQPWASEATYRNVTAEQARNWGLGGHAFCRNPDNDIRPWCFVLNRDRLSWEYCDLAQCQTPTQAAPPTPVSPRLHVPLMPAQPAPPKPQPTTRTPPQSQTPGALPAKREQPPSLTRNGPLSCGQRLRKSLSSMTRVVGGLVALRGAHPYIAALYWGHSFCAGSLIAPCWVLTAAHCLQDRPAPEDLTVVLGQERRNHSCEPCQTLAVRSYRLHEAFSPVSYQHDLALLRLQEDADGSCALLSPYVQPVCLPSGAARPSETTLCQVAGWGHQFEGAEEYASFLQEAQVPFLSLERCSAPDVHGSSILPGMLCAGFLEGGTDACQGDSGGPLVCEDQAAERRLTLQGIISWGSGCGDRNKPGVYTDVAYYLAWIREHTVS
Procedure, shortened: (§1)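 β-FXIIa incubated with inhibitor at a 1:20 molar ratio, then size-exclusion chromatography coupled to ESI-MS to measure the mass of enzyme–inhibitor complexes. Further runs checked complex stability to probe reversibility.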

[7] = test system: Plasma; test: Antiplatelet activity in human platelet-rich plasma assessed as inhibition of thrombin induced platelet activation by measuring reduction in ATP release preincubated for 20 mins followed by thrombin addition and measured after 10 mins by luciferin-based luminescence assay; type: functional, cell-free; details: time 30.0 min
Procedure, shortened: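 Platelet activation measured as dense-granule ATP release by firefly luciferase bioluminescence. Compound-treated platelets were activated with MDA-MB-231 cells, thrombin or TRAP-6. TRAP-6-induced signal was set as 100%. Triplicate, mean ± SD.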

[8] = test system: Plasma; test: Antiplatelet activity in […] assessed as inhibition of MDA-MB-231-induced platelet aggregation at 10 uM by light transmission aggregometry; type: functional; details: Homo sapiens
[9] = molecular target: T2, Coagulation factor XII (Homo sapiens); test: Binding affinity to human plasma coagulation factor XIIA assessed as compound-adduct formation at molar ratio of 1:20 preincubated for 4 mins followed by desalination and measured after 120 mins by SEC/ESI-TOF mass spectra analysis; type: cell-free; procedure, shortened: as §1
[10] = test system: Blood; test: Anticoagulant activity in human blood assessed as increase in activated partial thromboplastin time at 300 uM incubated for 1 min by aPTT reagent based assay relative to control; type: functional
Procedure, shortened: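 Compounds were tested at 300 µM, and the increase was expressed relative to DMSO. The doubling concentration (EC2×) is the concentration prolonging aPTT twofold. At least triplicate, mean ± SD.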

[11] = Inhibition of porcine trypsin using Z-Gly-Gly-Arg-AMC as fluorogenic substrate measured at 1 min interval for 1 hr by fluorometric assay; design: species or system Sus scrofa
[12] = test system: Plasma; test: Antiplatelet activity in […] assessed as inhibition of MDA-MB-231-induced platelet aggregation at 100 nM by light transmission aggregometry; type: functional; details: Homo sapiens
[13] = molecular target: Coagulation factor X (Homo sapiens, UniProt P00742); test: Inhibition of human coagulation factor Xa using Boc-Ile-Glu-Gly-Arg-AMC as fluorogenic substrate measured at 1 min interval for 1 hr by fluorometric assay
Chain of Coagulation factor X (P00742 41-179 limits assumed): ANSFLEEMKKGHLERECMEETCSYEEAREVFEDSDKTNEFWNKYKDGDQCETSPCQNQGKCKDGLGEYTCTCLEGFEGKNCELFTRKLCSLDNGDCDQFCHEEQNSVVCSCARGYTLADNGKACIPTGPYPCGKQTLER
Chain of Coagulation factor X (P00742 235-488 limits assumed): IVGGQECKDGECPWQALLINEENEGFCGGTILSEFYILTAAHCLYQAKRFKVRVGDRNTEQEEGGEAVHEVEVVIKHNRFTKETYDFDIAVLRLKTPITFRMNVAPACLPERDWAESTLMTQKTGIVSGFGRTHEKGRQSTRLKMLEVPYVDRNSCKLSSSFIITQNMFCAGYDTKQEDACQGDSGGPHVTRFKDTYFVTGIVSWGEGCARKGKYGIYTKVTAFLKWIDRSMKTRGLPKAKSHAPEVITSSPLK

[14] = organism: Homo sapiens; test: Selectivity index, ratio of IC50 for inhibition of human coagulation factor alpha-thrombin using Boc-Val-Pro-Arg-AMC as fluorogenic substrate to IC50 for inhibition of human coagulation factor XIIA using Boc-Gln-Gly-Arg-AMC as fluorogenic substrate incubated for 1 hr by fluorometric assay
[15] = test system: Plasma; test: Antiplatelet activity in […] assessed as inhibition of MDA-MB-231-induced platelet aggregation at 0.1 to 10 uM by light transmission aggregometry; type: functional; details: Homo sapiens, dose 0.1-10 µM

inhibition [3] [%] | IC50 [4] [µM] | Activity [6] [Da] | Activity [9] | IC50 [11] [µM] | IC50 [13] [µM] | Ratio IC50 [14] | SMILES | inhibition [1] | inhibition [2] | inhibition [5] | inhibition [7] | inhibition [8] | Activity [10] [%] | inhibition [12] | inhibition [15]
55 | > 5 | 154 | inactive | > 5 | – | – | Nc1nc(-c2ccccn2)nn1C(=O)c1ccc2ccccc2c1 | Active | Dose-dependent effect | inactive | Dose-dependent effect | Active | 212 | inactive | –
13 | > 5 | – | – | > 5 | > 5 | 13 | Nc1nc(-c2ccccn2)nn1C(=O)c1cccc2ccccc12 | – | – | – | – | – | 176 | – | inactive
